These results are taken from ChEMBL document CHEMBL3227941, “3-Substituted adenines. In vitro enzyme inhibition and antiviral activity” (J Med Chem, 1979).

What is called inhibition is the relative decrease from the control value, in per cent.

Data set [1] concerns Vaccinia virus. Kind of data set: Antiviral activity against Vaccinia virus infected in mouse assessed as assessed as protection against viral infection. The class given is functional, organism-based. Conditions: Orthopoxvirus vaccinia.
For data set [2], the system named is Transmissible gastroenteritis virus. Kind of data set: Antiviral activity against Transmissible gastroenteritis virus infected in pig at 25 mg/animal administered 3 times per day. The class given is functional, organism-based. The essentials: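 Piglets weighing 4-5 lb dosed at 25 mg/pig three times daily and challenged with virus. Weight and survival monitored against untreated controls over 72 h.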

In data set [3] the test system is Sus scrofa. Kind of data set: Toxicity in Transmissible gastroenteritis virus infected pig at 25 mg/animal administered 3 times per day. Format: organism-based. Conditions: in vivo. Summed up:
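Piglets (4-5 lb), four per treated group with two untreated controls, were given 25 mg/pig three times a day and challenged with virus. Body weight was followed from 24 h after challenge through 48 h, and animals were watched for signs of illness and for deaths.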

Data set [4] in a line: Cytotoxicity against Vaccinia virus infected African green monkey BSC1 cells at 100 ug/ml. Format: cell-based. The following applies: chlorocebus aethiops, bsc-1.
The target of data set [5] is T1, Dopamine beta-hydroxylase (Bos taurus, UniProt P15101).
T1 sequence (P15101 whole entry): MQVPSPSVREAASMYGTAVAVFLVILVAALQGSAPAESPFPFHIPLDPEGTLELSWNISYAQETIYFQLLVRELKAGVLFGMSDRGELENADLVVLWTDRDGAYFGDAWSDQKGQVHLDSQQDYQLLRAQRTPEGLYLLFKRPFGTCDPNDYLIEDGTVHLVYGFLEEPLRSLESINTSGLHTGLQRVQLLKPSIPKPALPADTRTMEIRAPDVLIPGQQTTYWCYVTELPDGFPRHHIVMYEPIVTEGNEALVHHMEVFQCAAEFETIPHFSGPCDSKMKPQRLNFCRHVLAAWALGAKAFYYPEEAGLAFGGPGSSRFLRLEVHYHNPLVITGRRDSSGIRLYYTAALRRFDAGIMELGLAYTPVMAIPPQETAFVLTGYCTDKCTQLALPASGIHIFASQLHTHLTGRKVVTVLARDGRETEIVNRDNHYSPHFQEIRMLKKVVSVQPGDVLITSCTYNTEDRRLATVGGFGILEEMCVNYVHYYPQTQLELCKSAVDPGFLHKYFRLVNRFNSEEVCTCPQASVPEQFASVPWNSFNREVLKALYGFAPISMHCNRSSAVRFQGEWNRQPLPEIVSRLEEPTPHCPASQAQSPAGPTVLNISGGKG
Kind of data set: Inhibition of bovine adrenal medullae dopamine-beta-hydroxylase. Also on record: species or system Adrenal medulla. The following applies: read-out: I50 (converted).

Data set [6] concerns Human alphaherpesvirus 1. Kind of data set: Antiviral activity against HSV1 infected in African green monkey BSC-1 cells assessed as inhibition of virus multiplication at 50 ug/ml after 96 hrs by plaque reduction assay. Conditions: Human alphaherpesvirus 1, BSC-1, 96 h. Format: functional. A general note: Plaques are areas of infected cells; plaque reduction assays count them against a control.

Data set [7] concerns Human alphaherpesvirus 1. The data set can be described thus: Antiviral activity against HSV1 infected in African green monkey BSC-1 cells assessed as inhibition of virus multiplication at 25 ug/ml after 96 hrs by plaque reduction assay. Conditions: Human alphaherpesvirus 1, BSC-1, 96 h. The class given is functional.
For data set [8], the system named is Human alphaherpesvirus 1. Kind of data set: Antiviral activity against HSV1 infected in African green monkey BSC-1 cells assessed as inhibition of virus multiplication at 12 ug/ml after 96 hrs by plaque reduction assay. The class given is functional. Conditions: Human alphaherpesvirus 1, BSC-1, 96 h.
For data set [9], the system named is Human alphaherpesvirus 1. Kind of data set: Antiviral activity against HSV1 infected in African green monkey BSC-1 cells assessed as inhibition of virus multiplication at 6 ug/ml after 96 hrs by plaque reduction assay. Format: functional. The following applies: Human alphaherpesvirus 1, BSC-1, 96 h.
The subject of data set [10] is Vaccinia virus. Kind of data set: Antiviral activity against Vaccinia virus infected in African green monkey BSC-1 cells assessed as inhibition of virus multiplication at 50 ug/ml after 96 hrs by plaque reduction assay. The class given is functional. The following applies: Orthopoxvirus vaccinia, BSC-1, 96 h.
In data set [11] the test system is Vaccinia virus. Kind of data set: Antiviral activity against Vaccinia virus infected in African green monkey BSC-1 cells assessed as inhibition of virus multiplication at 25 ug/ml after 96 hrs by plaque reduction assay. The class given is functional. Conditions: Orthopoxvirus vaccinia, BSC-1, 96 h.
Data set [12] relates to Vaccinia virus. Kind of data set: Antiviral activity against Vaccinia virus infected in African green monkey BSC-1 cells assessed as inhibition of virus multiplication at 12 ug/ml after 96 hrs by plaque reduction assay. The following applies: Orthopoxvirus vaccinia, BSC-1, 96 h. Format: functional.
Data set [13] deals with Vaccinia virus. Kind of data set: Antiviral activity against Vaccinia virus infected in African green monkey BSC-1 cells assessed as inhibition of virus multiplication at 6 ug/ml after 96 hrs by plaque reduction assay. Format: functional. Conditions: Orthopoxvirus vaccinia, BSC-1, 96 h.
For data set [14], the system named is Vaccinia virus. The data set can be described thus: Antiviral activity against Vaccinia virus infected in African green monkey BSC-1 cells assessed as inhibition of virus multiplication at 3 ug/ml after 96 hrs by plaque reduction assay. The class given is functional. The following applies: Orthopoxvirus vaccinia, BSC-1, 96 h.
The subject of data set [15] is Human alphaherpesvirus 1. The data set can be described thus: Antiviral activity against HSV1 infected in mouse assessed as assessed as protection against viral infection. The class given is functional, organism-based.
The nature of data set [16]: Cytotoxicity against HSV1 infected African green monkey BSC1 cells at 50 ug/ml. Format: cell-based. The following applies: chlorocebus aethiops, bsc-1.
Data set [17] can be described thus: Cytotoxicity against HSV1 infected African green monkey BSC1 cells at 25 ug/ml. Format: cell-based. The following applies: chlorocebus aethiops, bsc-1.
Data set [18] in a line: Cytotoxicity against Vaccinia virus infected African green monkey BSC1 cells at 50 ug/ml. The class given is cell-based. Conditions: chlorocebus aethiops, bsc-1.
Data set [19] can be described thus: Cytotoxicity against Vaccinia virus infected African green monkey BSC1 cells at 25 ug/ml. Format: cell-based. Conditions: chlorocebus aethiops, bsc-1.
Data set [20] relates to Rattus norvegicus. The data set can be described thus: Inhibition of dopamine-beta-hydroxylase in Wistar rat assessed as reduction of norepinephrine level in brain at 50 mg/kg, ip after 3 hrs (reference value: 0.67 +/- 0.02 ug/g). Format: functional. The following applies: route intraperitoneal.
The subject of data set [21] is Rattus norvegicus. Kind of data set: Inhibition of dopamine-beta-hydroxylase in Wistar rat assessed as reduction of norepinephrine level in brain at 50 mg/kg, ip after 6 hrs (reference value: 0.67 +/- 0.02 ug/g). The class given is functional. Conditions: route intraperitoneal.
In data set [22] the test system is Rattus norvegicus. The data set can be described thus: Inhibition of dopamine-beta-hydroxylase in Wistar rat assessed as reduction of norepinephrine level in brain at 50 mg/kg, ip after 24 hrs (reference value: 0.67 +/- 0.02 ug/g). Format: functional. The following applies: route intraperitoneal.
Data set [23] has as its system Rattus norvegicus. The data set can be described thus: Inhibition of dopamine-beta-hydroxylase in Wistar rat assessed as reduction of norepinephrine level in heart at 50 mg/kg, ip after 3 hrs (reference value: 0.55 +/- 0.04 ug/g). Format: functional. The following applies: route intraperitoneal.
For data set [24], the system named is Rattus norvegicus. Kind of data set: Inhibition of dopamine-beta-hydroxylase in Wistar rat assessed as reduction of norepinephrine level in heart at 50 mg/kg, ip after 6 hrs (reference value: 0.55 +/- 0.04 ug/g). The following applies: route intraperitoneal. The class given is functional.
Data set [25] relates to Rattus norvegicus. The data set can be described thus: Inhibition of dopamine-beta-hydroxylase in Wistar rat assessed as reduction of norepinephrine level in heart at 50 mg/kg, ip after 24 hrs (reference value: 0.55 +/- 0.04 ug/g). Format: functional. Conditions: route intraperitoneal.
In data set [26] the test system is Rattus norvegicus. Kind of data set: Inhibition of dopamine-beta-hydroxylase in Wistar rat assessed as reduction of adrenal catecholamine level at 50 mg/kg, ip after 3 hrs assessed per adrenal pair (reference value: 10.6 +/- 0.7 ug). The following applies: route intraperitoneal. Format: functional.
Data set [27] deals with Rattus norvegicus. Kind of data set: Inhibition of dopamine-beta-hydroxylase in Wistar rat assessed as reduction of adrenal catecholamine level at 50 mg/kg, ip after 6 hrs assessed per adrenal pair (reference value: 10.6 +/- 0.7 ug). Format: functional. Conditions: route intraperitoneal.
For data set [28], the system named is Rattus norvegicus. The data set can be described thus: Inhibition of dopamine-beta-hydroxylase in Wistar rat assessed as reduction of adrenal catecholamine level at 50 mg/kg, ip after 24 hrs assessed per adrenal pair (reference value: 10.6 +/- 0.7 ug). The class given is functional. The following applies: route intraperitoneal.

Active and inactive are the calls of the source. The calls are words filed in the database; no cut-off is given here.

On to `Nc1ncn(Cc2ccccc2Br)c2ncnc1-2`, for which the outcome in data set [1], in data set [2] and in data set [15] was inactive. Also, the Activity result in data set [3] and in [4] was “Toxic” in each case. Also, in [5], the IC50 was 658 µM. Moreover, the inhibition at 50 µg/mL in [6] and in data set [10] was 100% throughout. The inhibition at 25 µg/mL in [7] and in data set [11] was 100% in each case. In addition, the inhibition at 12 µg/mL in data set [8] was 100%; in [12], 34%. Moreover, the inhibition at 6 µg/mL in [9] is 71%; in data set [13], 0%. For the same compound, the inhibition at 3 µg/mL in data set [14] amounted to 0%.
For `Cc1ccc(Cn2cnc(N)c3ncnc2-3)cc1C`, the Activity entry in [16], in data set [17], in data set [4], in [18] and in [19] was “Toxic” throughout. Also, the IC50 in data set [5] is 79 µM. The inhibition at 12 µg/mL was 42% in data set [8] and 0% in data set [12]. Further, the inhibition at 6 µg/mL in data set [9] and in [13] was 0% throughout. The inhibition at 3 µg/mL in [14] came to 0%.
As to `Br.CCCCCn1cnc(N)c2ncnc1-2.Cl`, the Activity in [20] came to 0.65 µg/g; in [21], 0.62 µg/g; in data set [22], 0.62 µg/g; in data set [23], 0.59 µg/g; in [24] it was 0.57 µg/g; in [25] it was 0.56 µg/g. The Activity in data set [26] stood at 14.1 µg; in data set [27] it was 12.1 µg; in data set [28] it was 11.3 µg.
